Data published in ChEMBL document CHEMBL3286367, “Synthesis of new class of spirocarbocycle derivatives by multicomponent domino reaction and their evaluation for antimicrobial, anticancer activity and molecular docking studies” (2014).
≈ marks a conversion by molar mass, not a printed value. Calls of active or inactive are those of the source. The calls are words filed in the database; no cut-off is given here.

How the values were obtained:
[1] = system: Salmonella typhimurium; assay: Antimicrobial activity against Salmonella typhimurium MTCC 1251 assessed as absence of visible growth after 48 to 72 hrs; assay type: functional, Salmonella enterica subsp. enterica serovar Typhimurium; conditions: Salmonella enterica
[2] = system: Shigella flexneri; assay: Antimicrobial activity against Shigella flexneri MTCC 1457 assessed as absence of visible growth after 24 hrs
[3] = system: Staphylococcus aureus; assay: Antimicrobial activity against Staphylococcus aureus MTCC 96 assessed as zone of inhibition at 1 mg/disc after 24 hrs incubation by disc diffusion assay; assay type: functional
Outline: (§1)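 Inocula grown in Mueller Hinton broth for 24 h at 37 °C and swabbed onto Mueller Hinton agar. Discs carried 1 mg compound each and stood 30 min at room temperature before 24 h incubation at 37 °C. Solvent as negative control. Inhibition zones recorded in mm; experiment done twice.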

[4] = system: Klebsiella aerogenes; assay: Antimicrobial activity against Enterobacter aerogenes MTCC 111 assessed as absence of visible growth after 48 to 72 hrs; assay type: functional
[5] = system: Micrococcus luteus; assay: Antimicrobial activity against Micrococcus luteus MTCC 106 assessed as zone of inhibition at 1 mg/disc after 24 hrs incubation by disc diffusion assay; assay type: functional; outline: as §1
[6] = system: Klebsiella pneumoniae; assay: Antimicrobial activity against Klebsiella pneumonia MTCC 109 assessed as zone of inhibition at 1 mg/disc after 24 hrs incubation by disc diffusion assay; assay type: functional; outline: as §1
[7] = system: Staphylococcus epidermidis; assay: Antimicrobial activity against Staphylococcus epidermidis MTCC 3615 assessed as zone of inhibition at 1 mg/disc after 24 hrs incubation by disc diffusion assay; assay type: functional; outline: as §1
[8] = system: Klebsiella aerogenes; assay: Antimicrobial activity against Enterobacter aerogenes MTCC 111 assessed as zone of inhibition at 1 mg/disc after 24 hrs incubation by disc diffusion assay; assay type: functional; outline: as §1
[9] = system: Malassezia pachydermatis; assay: Antifungal activity against Malassezia pachydermatis assessed as zone of inhibition at 1 mg/disc after 48 hrs incubation by disc diffusion assay; assay type: functional
Outline: (§2)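 Disc diffusion on Mueller Hinton agar with swabbed cultures, 1 mg compound per disc. Discs stood 30 min at room temperature for diffusion, then plates incubated 48 h at 28 °C. Solvent as negative control. Yeast pre-grown in Sabouraud dextrose broth at 28 °C for 48-72 h; filamentous fungal spores came from SDA slants grown 10 days at 28 °C. Zone diameters in mm; run twice.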

[10] = system: Staphylococcus aureus; assay: Antimicrobial activity against methicillin-resistant Staphylococcus aureus assessed as absence of visible growth after 48 to 72 hrs; assay type: functional
Outline: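 Broth two-fold serial dilution in 96-well plates, 1000 to 7.81 µg/mL, compound dissolved in DMSO (2%). Inoculum grown in Mueller Hinton broth 24 h at 37°C. Streptomycin positive control. 5 µl of tested broth plated on MHA; MIC is the lowest concentration inhibiting visible growth on agar.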

[11] = system: Micrococcus luteus; assay: Antimicrobial activity against Micrococcus luteus MTCC 106 assessed as absence of visible growth after 48 to 72 hrs; assay type: functional
[12] = system: Salmonella typhimurium; assay: Antimicrobial activity against Salmonella typhimurium MTCC 1251 assessed as zone of inhibition at 1 mg/disc after 24 hrs incubation by disc diffusion assay; assay type: functional, Salmonella enterica subsp. enterica serovar Typhimurium; outline: as §1
[13] = system: Staphylococcus aureus; assay: Antimicrobial activity against Staphylococcus aureus MTCC 96 assessed as absence of visible growth after 48 to 72 hrs; assay type: functional
[14] = system: Shigella flexneri; assay: Antimicrobial activity against Shigella flexneri MTCC 1457 assessed as zone of inhibition at 1 mg/disc after 24 hrs incubation by disc diffusion assay; assay type: functional; outline: as §1
[15] = system: Klebsiella pneumoniae; assay: Antimicrobial activity against Klebsiella pneumonia MTCC 109 assessed as absence of visible growth after 24 hrs
[16] = system: Proteus vulgaris; assay: Antimicrobial activity against Proteus vulgaris MTCC 1771 assessed as absence of visible growth after 48 to 72 hrs; assay type: functional
[17] = system: Staphylococcus epidermidis; assay: Antimicrobial activity against Staphylococcus epidermidis MTCC 3615 assessed as absence of visible growth after 24 hrs
[18] = system: Candida albicans; assay: Antifungal activity against Candida albicans MTCC 227 assessed as zone of inhibition at 1 mg/disc after 48 hrs incubation by disc diffusion assay; assay type: functional; outline: as §2
[19] = system: Staphylococcus aureus; assay: Antimicrobial activity against methicillin-resistant Staphylococcus aureus assessed as zone of inhibition at 1 mg/disc after 24 hrs incubation by disc diffusion assay; assay type: functional
Outline: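 Inoculum grown in Mueller Hinton broth 24 h at 37°C, swabbed onto Mueller Hinton agar and dried 10 min. Discs loaded at 1 mg/disc, then 30 min at room temperature for diffusion. Plates incubated 24 h at 37°C. Solvent negative control; streptomycin positive control. Zone of inhibition read in mm; experiment done twice.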

[20] = system: Proteus vulgaris; assay: Antimicrobial activity against Proteus vulgaris MTCC 1771 assessed as zone of inhibition at 1 mg/disc after 24 hrs incubation by disc diffusion assay; assay type: functional; outline: as §1

| SMILES | MIC [1] [µg/mL] | MIC [2] [µg/mL] | inhibition zone (IZ) [3] [mm] | MIC [4] [µg/mL] | inhibition zone (IZ) [5] [mm] | inhibition zone (IZ) [6] [mm] | inhibition zone (IZ) [7] [mm] | inhibition zone (IZ) [8] [mm] | inhibition zone (IZ) [9] [mm] | MIC [10] [µg/mL] | MIC [11] [µg/mL] | inhibition zone (IZ) [12] [mm] | MIC [13] [µg/mL] | inhibition zone (IZ) [14] [mm] | MIC [15] [µg/mL] | MIC [16] [µg/mL] | MIC [17] [µg/mL] | inhibition zone (IZ) [18] [mm] | inhibition zone (IZ) [19] [mm] | inhibition zone (IZ) [20] [mm] | further results |
| --- | --- | --- | --- | --- | --- | --- | --- | --- | --- | --- | --- | --- | --- | --- | --- | --- | --- | --- | --- | --- | --- |
| N#CC1=C(N)C2(C(=O)c3ccccc3C2=O)[C@@H](c2cccc3ccccc23)[C@@H]2CCCC=C12 (relative stereo) | 125 (≈ 290 µM) | 62.5 (≈ 145 µM) | 12 | 125 (≈ 290 µM) | 22 | 17 | 15 | 17 | 9 | 62.5 (≈ 145 µM) | 62.5 (≈ 145 µM) | 18 | 250 (≈ 581 µM) | 21 | 125 (≈ 290 µM) | 125 (≈ 290 µM) | 125 (≈ 290 µM) | 10 | 21 | 19 |  |
| Cc1ccc([C@H]2[C@@H]3CCCCC=C3C(C#N)=C(N)[C@]23C(=O)Nc2ccccc23)cc1 | 125 (≈ 316 µM) | 250 (≈ 632 µM) | 13 | 250 (≈ 632 µM) | 13 | 12 | 14 | 12 | 8 | 250 (≈ 632 µM) | 250 (≈ 632 µM) | 16 | 250 (≈ 632 µM) | 11 | 250 (≈ 632 µM) | 250 (≈ 632 µM) | 250 (≈ 632 µM) | 9 | 15 | 12 |  |
| CC(=O)N1CCN(c2ccc(OCC3COC(Cn4ccnc4)(c4ccc(Cl)cc4Cl)O3)cc2)CC1 (racemic) [KETOCONAZOLE] |  |  |  |  |  |  |  |  | 26 |  |  |  |  |  |  |  |  | 28 |  |  |  |
| COc1ccc([C@H]2[C@@H]3CCC=C3C(C#N)=C(N)C23C(=O)c2ccccc2C3=O)cc1 (relative stereo) |  |  |  |  | 8 | 11 |  |  |  |  |  |  |  |  |  |  |  |  | 10 |  | inhibition [3]: inactive; inhibition [7]: inactive; inhibition [8]: inactive; inhibition [9]: inactive; inhibition ([12]; Salmonella enterica subsp. enterica serovar Typhimurium): inactive; inhibition [14]: inactive; inhibition [18]: inactive; inhibition [20]: inactive |
| N#CC1=C(N)C2(C(=O)c3ccccc3C2=O)[C@@H](c2ccccc2F)[C@@H]2CCCC=C12 (relative stereo) | 500 (≈ 1250 µM) | 250 (≈ 627 µM) | 14 | 250 (≈ 627 µM) | 15 | 16 | 14 | 12 |  | 250 (≈ 627 µM) | 250 (≈ 627 µM) | 10 | 250 (≈ 627 µM) | 14 | 125 (≈ 314 µM) | 250 (≈ 627 µM) | 250 (≈ 627 µM) | 10 | 13 | 12 | inhibition [9]: inactive |
| N#CC1=C(N)[C@]2(C(=O)Nc3ccccc32)[C@@H](c2ccccc2F)[C@@H]2CCCC=C12 (mixture of isomers) | 250 | 1000 | 17 | 250 | 10 | 10 | 13 | 14 |  | 250 | 250 | 11 | 125 | 9 | 500 | 1000 | 250 | 10 | 12 | 8 | inhibition [9]: inactive |
